Test results from ChEMBL document CHEMBL5653632, “PRMT5 inhibition disrupts splicing and stemness in glioblastoma” (Nat Commun, 2021).
Calls of active or inactive are those of the source.

How the values were obtained:
G561 = assay: Antiproliferative activity against human G561 cells at 1 uM incubated for 9 to 12 days by IncuCyte zoom live-cell imaging analysis; format: functional, cell-based; details: time 9-12 day
Outline: (§1)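 Adherent GSCs were cultured in serum-free medium with EGF and bFGF on poly-L-ornithine/laminin and plated in triplicate in 96-well plates. They were treated at 1 µM, with 1 µM SGC2096 or 0.05% DMSO as controls, for 9–12 days or until DMSO wells were confluent. Medium with drug was refreshed every 5 days. IncuCyte confluence was imaged every 8 h and normalized to each well's initial confluence.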

G411 = assay: Antiproliferative activity against human G411 cells at 1 uM incubated for 9 to 12 days by IncuCyte zoom live-cell imaging analysis; format: functional, cell-based; details: time 9-12 day; outline: as §1
G583 = assay: Antiproliferative activity against human G583 cells at 1 uM incubated for 9 to 12 days by IncuCyte zoom live-cell imaging analysis; format: functional, cell-based; details: time 9-12 day; outline: as §1
[1] = target: Protein arginine N-methyltransferase 5 (Homo sapiens) (UniProt O14744); assay: Inhibition of PRMT5 in human G411 cells assessed as reduction in SDMA level at 1 uM after 5 days by Western blot analysis; format: cell-based; details: time 5.0 day
Chain of Protein arginine N-methyltransferase 5 (Homo sapiens) (O14744 whole entry): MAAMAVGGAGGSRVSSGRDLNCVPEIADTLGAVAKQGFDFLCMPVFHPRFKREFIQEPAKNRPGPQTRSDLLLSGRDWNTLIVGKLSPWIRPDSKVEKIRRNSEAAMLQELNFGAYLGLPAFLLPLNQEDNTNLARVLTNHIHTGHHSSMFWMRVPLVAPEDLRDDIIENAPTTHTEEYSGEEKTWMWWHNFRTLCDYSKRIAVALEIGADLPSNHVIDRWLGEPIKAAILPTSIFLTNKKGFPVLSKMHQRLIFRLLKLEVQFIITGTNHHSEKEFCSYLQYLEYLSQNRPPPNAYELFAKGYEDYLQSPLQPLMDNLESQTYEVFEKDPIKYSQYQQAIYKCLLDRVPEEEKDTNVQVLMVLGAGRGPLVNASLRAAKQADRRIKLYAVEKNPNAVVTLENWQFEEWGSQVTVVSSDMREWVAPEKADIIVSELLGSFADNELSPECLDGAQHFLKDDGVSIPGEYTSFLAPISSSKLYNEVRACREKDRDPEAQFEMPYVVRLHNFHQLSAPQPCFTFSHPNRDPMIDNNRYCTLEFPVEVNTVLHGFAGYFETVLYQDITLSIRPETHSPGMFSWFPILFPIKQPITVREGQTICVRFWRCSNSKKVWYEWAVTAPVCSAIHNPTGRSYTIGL
Outline: (§2)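 Symmetric dimethylarginine on SmB/B' was measured by western blot with IRDye secondary antibodies and infrared imaging.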

[2] = target: Protein arginine N-methyltransferase 5 (Homo sapiens) (UniProt O14744); assay: Inhibition of PRMT5 in human G561 cells assessed as reduction in SDMA level at 1 uM after 5 days by Western blot analysis; format: cell-based; details: time 5.0 day; outline: as §2
[3] = target: Protein arginine N-methyltransferase 5 (Homo sapiens) (UniProt O14744); assay: Inhibition of PRMT5 in human G583 cells assessed as reduction in SDMA level at 1 uM after 5 days by Western blot analysis; format: cell-based; details: time 5.0 day; outline: as §2

O=C(NC[C@H](O)CN1CCCCC1)c1ccnc(NC2CCC2)c1
inactive: Activity (G561) | Activity (G411) | Activity (G583) | inhibition [1] | inhibition [2] | inhibition [3]
